# Screening results from PubChem.
# PPC-1+TRAIL kill – PPC-1 cancer cell killing with TRAIL present | PPC-1 cells + TRAIL, ATPLite viability luminescence | cell killing (% activity), % at 4 µM or 5 µM | actives 0.41% (n = 220,000) | AID 1443;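 active means cell killing above 50% in the first pass at 4 µM, then a duplicate retest at 5 µM averaging 50% or more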;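 further: plate controls were cells with TRAIL plus DMSO for no effect and medium-only wells lacking cells for full effect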
# TRAIL sens C8 – sensitizes caspase-8 expressing cells to TRAIL; NB7+C8 cells + TRAIL, ATPlite viability luminescence; inhibition (viability loss, TRAIL sensitization), % at 10 µM; actives 1% (n = 360,000); AID 624354;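 active means compounds causing at least 50% loss of cell viability in the single-dose screen, relative to plate controls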
# FLuc inh counter – Photinus pyralis luciferase inhibition counter-screen. inhibition, % at 10 µM. AID 1006. ATPLite firefly luciferase biochemical luminescence, 10 min. actives 1.5% (n = 200,000);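 active means inhibition above about 50% when tested at 10 µM, limit read from the data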
# Target sequence (P08659 whole entry, looked up): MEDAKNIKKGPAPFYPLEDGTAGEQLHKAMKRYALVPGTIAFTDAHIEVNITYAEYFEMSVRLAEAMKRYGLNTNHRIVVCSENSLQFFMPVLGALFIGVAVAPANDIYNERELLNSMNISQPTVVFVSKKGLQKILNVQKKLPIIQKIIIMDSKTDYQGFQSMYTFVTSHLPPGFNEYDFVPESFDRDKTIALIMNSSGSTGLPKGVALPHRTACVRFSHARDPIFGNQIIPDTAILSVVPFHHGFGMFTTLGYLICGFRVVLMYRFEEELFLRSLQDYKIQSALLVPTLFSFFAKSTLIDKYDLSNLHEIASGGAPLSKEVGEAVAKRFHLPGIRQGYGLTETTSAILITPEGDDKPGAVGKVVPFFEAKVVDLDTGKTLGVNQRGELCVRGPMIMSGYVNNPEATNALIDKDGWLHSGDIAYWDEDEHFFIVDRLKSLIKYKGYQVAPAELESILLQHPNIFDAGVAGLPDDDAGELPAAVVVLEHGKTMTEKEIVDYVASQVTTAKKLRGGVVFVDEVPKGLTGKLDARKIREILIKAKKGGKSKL
# FLuc stim CS – firefly luciferase counter-screen for stimulation assays; ATPlite luciferase biochemical, luminescence, 10 min; 0 = ATP-free wells, 1 = DMSO control; activation factor at 10 µM; 200,000 tested, under 10 active;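 active means luciferase activation factor, scaled between plate controls, of at least 2 with compound at 10 µM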
#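 Assay system: Luciferase/luciferin detection reagent, cell-free biochemical luciferase assay / Read-out: luciferase activation / Benchmarks: No-ATP low control, compound-free enzyme-plus-ATP high control / Medium: PBS buffer for ATP / Detection: luminescence measurement of luciferase light output / Schedule: 10 min at ambient temperature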
# * hit, by the source's call; . = no result given. Most compounds without a hit are left out; they make up all but 1.6% or so of the library.
SMILES,PPC-1+TRAIL kill,TRAIL sens C8,FLuc inh counter,FLuc stim CS
COC(=O)C1=C(C(=O)OC)[C@@H]2N(C)c3ccccc3[C@@]23C[C@@H](C(=O)OC)N(C(=O)c2cccs2)C3=N1,17.9,10.0,.,.
Cn1cc(Cl)c(C(=O)Nc2nc3ccccc3s2)n1,18.5,33.5,60.8*,0.4
CSc1n[nH]c(NCc2ccc(C)cc2)n1,25.0,30.8,59.7*,0.4
COc1cccc(C(=O)O/N=C(\N)c2ccccn2)c1OC,.,42.1,.,.
COc1cc(OC)c(C(=O)O/N=C(\N)c2cccc(C)c2)cc1OC,.,4.9,.,.
COc1ccc(C(=O)Nc2ccccc2C(=O)O)cc1Cl,29.2,48.9,75.5*,0.2
COc1cc2nc(SCc3ccc(Cl)cc3Cl)n(Cc3cccs3)c(=N)c2cc1OC,11.7,8.6,-3.8,1
CCOC(=O)Cc1csc(NC(=O)/C=C/c2ccccc2Cl)n1,21.6,-0.9,.,.
Nc1cccc(-c2cn3cc(C(F)(F)F)cc(Cl)c3n2)c1,33.3,34.2,67.8*,0.3
COCC(O)CSc1nc(C)[nH]c1[N+](=O)[O-] (configuration not stated),22.3,-5.2,-3.1,1
CN(C)CCCN(C(=O)c1cc2cc([N+](=O)[O-])ccc2s1)c1nc2cc3c(cc2s1)OCCO3,.,91.3*,.,.
CC(=O)NC12CC3CC(C1)CC(C(=O)OCC(=O)c1ccc4c(c1)OCCO4)(C3)C2,31.1,4.5,57.8*,0.4
N/C(=N\OC(=O)c1cc(Br)ccc1Cl)c1ccccn1,36.5,48.1,52.1*,0.5
Cc1ccc(C(=O)Nc2ccc3ccccc3c2)cc1,.,82.6*,.,.
Nc1ccc2nc(-c3cccc(-c4nc5ccc(N)cc5[nH]4)n3)[nH]c2c1,.,19.7,.,.
O=c1[nH]c(/C(=N\O)c2ccccc2)no1,40.9,73.3*,0.5,1
CCN=C1NN=C(c2cc(C)n(Cc3ccco3)c2C)CS1,28.1,7.7,91.4*,0.1
Cc1cc(/C=C2/NC(=S)NC2=O)c(C)n1-c1cccnc1,5.8,16.2,71.2*,0.3
COC(=O)C(Cc1ccccc1)NC(=O)c1ccc(C)cc1 (configuration not stated),.,-5.9,60.0*,0.4
NC(C(=O)O)C1CC(Cl)=NO1 (configuration not stated),8.3,.,-6.9,1.1
CCCc1ccc(-c2cc(C(=O)NCCc3ccc(S(N)(=O)=O)cc3)c3ccccc3n2)cc1,38.3,57.9*,64.2*,0.4
Cc1cccc(C(=O)OCC(=O)c2ccc3c(c2)OCCO3)c1O,.,36.3,.,.
CCc1c(C)c(C#N)c2nc3ccccc3n2c1Cl,60.1*,.,-2.5,1
C/C(=N\NC(=O)c1ccc(NS(=O)(=O)c2cccs2)cc1)c1cccs1,0.9,-0.3,-6.8,1.1
O=c1[nH]c(/C=C/c2ccccc2Cl)nc2ccccc12,.,64.1*,.,.
SMILES,PPC-1+TRAIL kill,TRAIL sens C8,FLuc inh counter,FLuc stim CS
O=C(/C=C/c1ccco1)Nc1ccccc1C(=O)O,19.5,48.0*,79.9*,0.2
COc1ccc(S(=O)(=O)N2CCSC2C)cc1C (configuration not stated),.,1.8,.,.
CC(C)N=C1NN=C(c2ccc(F)cc2)CS1,13.6,32.6,58.4*,0.4
CCn1cc(S(=O)(=O)CC(=O)N2CCc3ccccc32)c2ccccc21,-2.9,-2.5,.,.
CCc1ccc(NC(=O)C2C3/C=C\CCCCC32)cc1 (configuration not stated),25.9,10.4,5.3,0.9
Cc1cc(N/N=C/c2ccccc2)nc(NCc2ccccc2)n1,30.7,54.8*,76.1*,0.2
Cc1ccc(NC(=O)c2ccccc2O)cc1,40.6,52.4*,77.5*,0.2
COc1ccc(C2=NN(C(=O)COc3ncnc4ccccc34)C(c3ccco3)C2)cc1 (configuration not stated),-0.1,13.0,-0.9,1
CCn1c(SCC(=O)NCCOc2ccccc2)nc2ccccc2c1=O,-0.3,1.1,-9.1,1.1
Cc1ccc2c(c1)C1CN(C)CCC1N2C(=O)COc1ccc(N(C)C(=O)C(C)(C)C)cc1 (configuration not stated),-6.8,-3.5,-6.5,1.1
CC1CCN(CCNC(=O)c2ccc3c(=O)n(Cc4ccc(Cl)cc4)c(=S)[nH]c3c2)CC1,.,69.1*,.,.
COc1ccc(/C(N)=N/OC(=O)CC2CCCCC2)cc1OC,.,72.8*,.,.
O=C1CCNc2cc3ccccc3cc21,52.4*,11.7,2.5,1
N#C/C(=C\c1ccc2c(c1)OCO2)C(N)=S,12.7,0.6,.,.
COc1ccc(C(=O)Nn2c(SCC(=O)NC3CCCCC3)nc3ccccc3c2=O)cc1,48.3,37.6,58.3*,0.4
CCCCCCCCC(c1nc2ccccc2[nH]1)N1CCN=C1c1cc2ccccc2[nH]1 (configuration not stated),.,87.2*,.,.
COc1ccc2[nH]c3c(c2c1)CCN1C(=O)N([C@@H](C)C(=O)NC2CCCCC2C)C(=O)[C@]31C (some centres not stated),.,-5.7,.,.
COc1ccc(-c2cn3c(n2)CCC3)cc1,20.8,11.3,24.7,0.8
O=C(c1ccc2c(c1)OCO2)N1CCN(c2ccc(F)cc2)CC1,-9.0,3.5,-2.0,1
CCn1cc(-c2cc(C(=O)O)c3ccccc3n2)c(C)n1,27.7,14.5,30.7,0.7
COCC(=O)OC1CCn2c1nc1c2C(=O)C(C)=C(NC(C)=O)C1=O (configuration not stated),.,69.2*,.,.
Cc1cc(N/N=C/c2ccc(O)c(C)c2O)nc(-c2ccccc2O)n1,64.3*,44.6,5.8,0.9
COc1ccc(C(=O)Nc2ccc3ncccc3c2)cc1,.,82.5*,.,.
O=C(Nc1nnc(C2CC2)s1)c1cc2ccccc2o1,.,18.2,.,.
CCN=c1scc(-c2ccccc2)n1/N=C/c1ccccn1,50.0,89.3*,74.4*,0.3
SMILES,PPC-1+TRAIL kill,TRAIL sens C8,FLuc inh counter,FLuc stim CS
COc1ccc(C(=O)Nc2nc3cc4c(cc3s2)OCO4)c(OC)c1,34.1,51.0*,.,.
COC(=O)c1ccccc1NC1=C/C(=N\S(=O)(=O)c2ccc(C(=O)O)cc2)c2ccccc2C1=O,.,69.0*,.,.
CN(C)S(=O)(=O)c1ccc(-c2cn3ccccc3n2)cc1,46.0,60.1*,74.5*,0.3
COCCn1c(SCC(=O)N2CC(=O)Nc3ccccc32)nc2ccccc21,28.9,4.3,-5.2,1.1
NS(=O)(=O)c1ccc(CCNC(=O)CSc2nc3ccccc3c(=O)n2CCC(=O)N2CCCCC2)cc1,-8.8,-6.3,53.3*,0.5
Cc1ccc(-c2cc(C(=O)N/N=C/c3cccnc3)c3ccccc3n2)cc1C,.,61.3*,.,.
CCOc1ccc(-n2nc3cc(C)c(N)cc3n2)cc1,.,58.7*,.,.
CCOc1ccc(Cl)cc1-c1cc(C(=O)Nc2ccc(OC)nc2)[nH]n1,.,14.7,.,.
Cc1cc(/C=N/NC(=O)c2cccc([N+](=O)[O-])c2)c(C)n1-c1ccccc1,25.4,-0.5,65.5*,0.3
CC(C)c1ccc(OCC(=O)Nc2ccc(S(=O)(=O)Nc3ccccn3)cc2)cc1,.,-2.4,.,.
